Experimental data as given in ChEMBL document CHEMBL1138239, “Probing molecular interactions within class II MHC Aq/glycopeptide/T-cell receptor complexes associated with collagen-induced arthritis” (2007).
*1 amine or outer side, *2 acyl side, *3 side chain or, on linkers, in order; H or OH if unused. Where a SMILES comes first, the peptide text is derived from it. [ ]: non-standard residue; d: D form. X4 = NC[C@@H](CC[C@H](N[*:1])C(=O)[*:2])O[C@@H]1O[C@H](CO)[C@H](O)[C@H](O)[C@H]1O; X2 = C[C@H](N[*:1])C(=O)CCC(=O)[*:2]; X5 = C[C@@H](/C=C/CC(=O)[*:2])N[*:1]

Legend:
Type in all cases: functional, Mus musculus
[1] = Induction of immune response of T-cell HMIR.2 hybridoma in presence of antigen-presenting spleen cells expressing Aq assessed as drug concentration required to induce IL2 secretion after 24 hrs by ELISA
Procedure, shortened: (§1)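 5 × 10⁴ hybridoma cells co-cultured with 5 × 10⁵ syngeneic spleen cells and glycopeptide at 0, 0.00128, 0.0064, 0.032, 0.16, 0.8, 4, 20 µM for 24 h. Supernatant frozen, then IL-2 measured by sandwich ELISA (rat anti-mouse IL-2 capture and biotin detection, DELFIA read-out) against a recombinant mouse IL-2 standard. Score is the lowest concentration giving IL-2 at 6% of the maximal response to the native CII259-273 glycopeptide reference.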

[2] = Induction of immune response of T-cell 22a1-7E hybridoma in presence of antigen-presenting spleen cells expressing Aq assessed as drug concentration required to induce IL2 secretion after 24 hrs by ELISA; procedure, shortened: as §1
[3] = Induction of immune response of T-cell HCQ.2 hybridoma in presence of antigen-presenting spleen cells expressing Aq assessed as drug concentration required to induce IL2 secretion after 24 hrs by ELISA; procedure, shortened: as §1
[4] = Induction of immune response of T-cell HCQ.3 hybridoma in presence of antigen-presenting spleen cells expressing Aq assessed as drug concentration required to induce IL2 secretion after 24 hrs by ELISA; procedure, shortened: as §1
[5] = Induction of immune response of T-cell HD13.9 hybridoma in presence of antigen-presenting spleen cells expressing Aq assessed as drug concentration required to induce IL2 secretion after 24 hrs by ELISA; procedure, shortened: as §1
[6] = Induction of immune response of T-cell HD13.10 hybridoma in presence of antigen-presenting spleen cells expressing Aq assessed as drug concentration required to induce IL2 secretion after 24 hrs by ELISA; procedure, shortened: as §1
[7] = Induction of immune response of T-cell HNC.1 hybridoma in presence of antigen-presenting spleen cells expressing Aq assessed as drug concentration required to induce IL2 secretion after 24 hrs by ELISA; procedure, shortened: as §1
[8] = Induction of immune response of T-cell HCQ.6 hybridoma in presence of antigen-presenting spleen cells expressing Aq assessed as drug concentration required to induce IL2 secretion after 24 hrs by ELISA; procedure, shortened: as §1

| Compound | Activity [1] [µM] | Activity [2] [µM] | Activity [3] [µM] | Activity [4] [µM] | Activity [5] [µM] | Activity [6] [µM] | Activity [7] [µM] | Activity [8] [µM] |
| --- | --- | --- | --- | --- | --- | --- | --- | --- |
| CC[C@H](C)[C@H](NC(=O)CN)C(=O)N[C@@H](C)C(=O)CCC(=O)N[C@@H](Cc1ccccc1)C(=O)N[C@@H](CC[C@H](CN)O[C@@H]1O[C@H](CO)[C@H](O)[C@H](O)[C@H]1O)C(=O)NCC(=O)N[C@@H](CCC(=O)O)C(=O)N[C@@H](CCC(N)=O)C(=O)NCC(=O)N1CCC[C@H]1C(=O)N[C@@H](CCCCN)C(=O)NCC(=O)N[C@@H](CCC(=O)O)C(=O)N[C@H](C(=O)O)[C@@H](C)O (H-GI[X2]F[X4]GEQGPKGET-OH) | 4 | 4 | 0.8 | 0.8 | 0.8 | 0.8 | 4 | 0.8 |
| CC[C@H](C)[C@H](NC(=O)CN)C(=O)N[C@@H](C)/C=C/CC(=O)N[C@@H](Cc1ccccc1)C(=O)N[C@@H](CC[C@H](CN)O[C@@H]1O[C@H](CO)[C@H](O)[C@H](O)[C@H]1O)C(=O)NCC(=O)N[C@@H](CCC(=O)O)C(=O)N[C@@H](CCC(N)=O)C(=O)NCC(=O)N1CCC[C@H]1C(=O)N[C@@H](CCCCN)C(=O)NCC(=O)N[C@@H](CCC(=O)O)C(=O)N[C@H](C(=O)O)[C@@H](C)O (H-GI[X5]F[X4]GEQGPKGET-OH) |  |  | 20 | 20 |  |  |  | 20 |
